# According to ChEMBL document CHEMBL3399948, “Discovery of 7-azaindole derivatives as potent Orai inhibitors showing efficacy in a preclinical model of asthma” (Bioorg Med Chem Lett, 2015):
# Assays:
# [1] = Solubility of the compound in water; format: physicochemical
# [2] = Inhibition of Orai channel in phytohemagglutinin-stimulated human Jurkat E6-1 cells assessed as NFAT-induced transcription measured as IL-2 level after 20 hrs by ELISA; format: cell-based
# [3] = Inhibition of Orai-mediated calcium entry in human Jurkat E6-1 cells after 1 hr by FLIPR assay; format: cell-based
# [4] = Lipophilicity, log D of the compound at pH 7.4; format: physicochemical; settings: buffer
# [5] = target: Calcium release-activated calcium channel protein 1 (Homo sapiens, UniProt Q96D31); test: Inhibition of human Orai1/STIM1 expressed in HEK293 cells assessed as inhibition of channel-mediated calcium current by electrophysiology assay in presence of 10 mM EGTA; format: cell-based
# Calcium release-activated calcium channel protein 1, sequence (Q96D31 whole entry): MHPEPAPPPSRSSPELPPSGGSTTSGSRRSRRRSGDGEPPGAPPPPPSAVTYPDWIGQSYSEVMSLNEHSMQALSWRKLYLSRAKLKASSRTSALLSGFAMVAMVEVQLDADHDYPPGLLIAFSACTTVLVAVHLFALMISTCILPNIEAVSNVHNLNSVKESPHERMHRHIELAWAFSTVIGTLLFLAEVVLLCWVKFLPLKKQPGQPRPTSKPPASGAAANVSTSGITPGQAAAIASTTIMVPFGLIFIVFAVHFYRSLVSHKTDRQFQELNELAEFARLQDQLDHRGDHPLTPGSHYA
# Outline: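 Automated whole-cell patch clamp on HEK293 cells stably expressing human STIM1/Orai1. I_CRAC activated by passive store depletion with 10 mM EGTA in the internal solution. Holding potential 0 mV; 100 ms voltage ramps applied every 3 s. IC50 from normalized inhibition, at least 3 cells per concentration; values are mean ± SD of two or more determinations.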
# [6] = Terminal half life in Wistar rat at 1 mg/kg, iv; format: ADME, organism-based; design: dose 1 mg/kg, route intravenous; settings: in vivo, read-out: beta t1/2 (converted)
# [7] = Volume of distribution at steady state in Wistar rat at 1 mg/kg, iv; format: ADME, organism-based; design: dose 1 mg/kg, route intravenous; settings: in vivo, read-out: Vdss
# [8] = Drug metabolism in human liver microsomes at 5 uM after 30 mins in presence of NADPH; format: ADME; settings: read-out: Drug metabolism
# Outline: (§1)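 Rat or human hepatic microsomes (1 mg/mL protein) incubated with 5 µM compound plus NADPH for 30 min at 37 °C; result given as percent metabolized.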
# Blood = test: Inhibition of IL2 secretion in rat whole blood after 24 hrs by Rat IL-2 DuoSet assay; format: functional, tissue-based
# Outline: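 Rat whole blood diluted 1:4 in RPMI and stimulated with concanavalin A (62.5 µg/mL) in the presence of increasing compound concentrations for 24 h. Supernatant IL-2 quantified by rat IL-2 ELISA against a standard curve; IC50 derived.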
# Rattus norvegicus [9] = test: Antiinflammatory activity against po dosed ovalbumin-induced model of allergic inflammation in brown Norway rat assessed as inhibition of eosinophil infiltration in bronchoalveolar lavage fluid at plasma level >3-fold above IC50 for rat IL-2 inhibition compound administered bid 1 hr before and 6.5 hrs post ovalbumin challenge measured 24 hrs post challenge relative to vehicle-treated control; format: functional
# Outline: (§2)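 Brown Norway rats (200-250 g) sensitized i.p. with OVA/Alum on days 0, 14 and 21, then challenged with OVA aerosol on day 28. Oral dosing at 3, 10 or 30 mg/kg bid, 1 h before and 6.5 h after challenge. Vehicle: TPGS 11.7%, PEG-400 40%, propylene glycol 15%, water 33.3%. Eight rats per group. BALF eosinophils counted 24 h post-challenge; inhibition expressed versus vehicle. Dexamethasone served as positive control. Plasma levels measured by UPLC-MS.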
# [10] = Passive permeability of the compound at 20 uM by PAMPA; format: ADME; settings: read-out: permeability
# [11] = AUC (0 to 24 hrs) in Wistar rat at 1 mg/kg, iv; format: ADME, organism-based; design: time < 24 hr, dose 1 mg/kg, route intravenous; settings: plasma
# [12] = AUC (0 to 24 hrs) in Wistar rat at 10 mg/kg, po; format: ADME, organism-based; design: time < 24 hr, dose 10 mg/kg, route oral; settings: plasma
# Rattus norvegicus [13] = test: Antiinflammatory activity against ovalbumin-induced model of allergic inflammation in brown Norway rat assessed as inhibition of eosinophil infiltration in bronchoalveolar lavage fluid at 10 mg/kg, po bid 1 hr before and 6.5 hrs post ovalbumin challenge measured 24 hrs post challenge relative to vehicle-treated control; format: functional; settings: Lung; outline: as §2
# Rattus norvegicus [14] = test: Antiinflammatory activity against ovalbumin-induced model of allergic inflammation in brown Norway rat assessed as inhibition of eosinophil infiltration in bronchoalveolar lavage fluid compound administered orally bid 1 hr before and 6.5 hrs post ovalbumin challenge measured 24 hrs post challenge relative to vehicle-treated control; format: functional, organism-based; settings: Lung; outline: as §2
# [15] = Drug metabolism in rat liver microsomes at 5 uM after 30 mins in presence of NADPH; format: ADME; settings: read-out: Drug metabolism; outline: as §1
# LAD2 = test: Inhibition of degranulation in human LAD2 cells assessed as inhibition of IgE-induced beta-hexosaminidase release preincubated for 30 mins by p-nitrophenyl-N-acetyl-D-glucosamide-based spectrophotometric assay; format: functional, cell-based
# Outline: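 Human LAD2 mast cells sensitized overnight with 100 ng/mL biotin-IgE in SCF-containing medium. Supernatant β-hexosaminidase measured with p-nitrophenyl-N-acetyl-glucosamide (pH 4.5, 90 min, 37 °C), stopped with glycine pH 10, absorbance read at 405 nm.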
# Rattus norvegicus [16] = test: Antiinflammatory activity against ovalbumin-induced model of allergic inflammation in brown Norway rat assessed as inhibition of eosinophil infiltration in bronchoalveolar lavage fluid at 30 mg/kg, po bid 1 hr before and 6.5 hrs post ovalbumin challenge measured 24 hrs post challenge relative to vehicle-treated control; format: functional; settings: Lung; outline: as §2
# [17] = Clearance in Wistar rat at 1 mg/kg, iv; format: ADME, organism-based; design: dose 1 mg/kg, route intravenous; settings: in vivo
# [18] = Cmax in Wistar rat at 10 mg/kg, po; format: ADME, organism-based; design: dose 10 mg/kg, route oral; settings: in vivo
# CHO = test: Cytotoxicity against CHO cells; format: cell-based; settings: Cricetulus griseus
# Rattus norvegicus [19] = test: Antiinflammatory activity against ovalbumin-induced model of allergic inflammation in brown Norway rat assessed as inhibition of eosinophil infiltration in bronchoalveolar lavage fluid at 3 mg/kg, po bid 1 hr before and 6.5 hrs post ovalbumin challenge measured 24 hrs post challenge relative to vehicle-treated control; format: functional; settings: Lung; outline: as §2
# [20] = Oral bioavailability in Wistar rat at 10 mg/kg; format: ADME, organism-based; settings: in vivo
# [21] = Plasma protein binding in Wistar rat; format: ADME, cell-free; settings: read-out: PPB
# Rattus norvegicus [22] = test: Antiinflammatory activity against ovalbumin-induced model of allergic inflammation in brown Norway rat assessed as inhibition of eosinophil infiltration in bronchoalveolar lavage fluid at 1 mg/kg, po bid 1 hr before and 6.5 hrs post ovalbumin challenge measured 24 hrs post challenge relative to vehicle-treated control; format: functional; settings: Lung
smiles,measurement,setting,value
Cc1nc2cc(-c3cnc4[nH]c(-c5c(F)cccc5Cl)cc4c3)c(Cl)cc2o1,solubility,[1],< 1 µg/mL
same,IC50,[2],0.117 µM
same,IC50,[3],0.088 µM
Cc1cc(S(=O)(=O)N2CCOCC2)ccc1-c1cnc2[nH]c(-c3c(F)cccc3Cl)cc2c1,IC50,[3],10 µM
COc1ncc(-c2cnc3[nH]c(-c4c(F)cccc4Cl)cc3c2)c(C)n1,IC50,[3],10 µM
Cn1nc(C(F)(F)F)cc1-c1cnc2[nH]c(-c3c(F)cccc3F)cc2c1,IC50,[2],0.073 µM
same,IC50,[3],0.14 µM
Fc1cccc(Cl)c1-c1cc2cc(-c3cc4c(cc3Cl)OC(F)(F)O4)cnc2[nH]1,solubility,[1],< 1 µg/mL
same,IC50,[2],0.056 µM
same,IC50,[3],0.12 µM
Cn1nc(C(F)(F)F)cc1-c1cnc2[nH]c(Cc3ccccc3)cc2c1,IC50,[2],3 µM
same,IC50,[3],1.4 µM
Cn1nc(C(F)(F)F)cc1-c1cnc2[nH]c(C3CCOCC3)cc2c1,IC50,[3],> 10 µM
Cc1nnsc1C(=O)Nc1ccc(-n2nc(C(F)(F)F)cc2C(F)(F)F)cc1,logD,[4],4.4
same,IC50,[2],0.01 µM
same,IC50,[3],0.075 µM
Cc1cc(S(=O)(=O)N(C)C)ccc1-c1cnc2[nH]c(-c3c(F)cccc3Cl)cc2c1,IC50,[2],0.119 µM
same,IC50,[3],0.55 µM
Cc1cc(=O)n(C)cc1-c1cnc2[nH]c(-c3c(F)cccc3Cl)cc2c1,IC50,[3],> 10 µM
Cn1nc(C(F)(F)F)cc1-c1cnc2[nH]c(C3CCCC3)cc2c1,IC50,[2],0.27 µM
same,IC50,[3],0.26 µM
Cc1cc(=O)[nH]cc1-c1cnc2[nH]c(-c3c(F)cccc3Cl)cc2c1,IC50,[3],> 10 µM
Cc1cc(OC(F)F)ncc1-c1cnc2[nH]c(-c3c(F)cccc3Cl)cc2c1,IC50,[2],0.15 µM
same,IC50,[3],0.064 µM
Cc1cc(S(C)(=O)=O)ccc1-c1cnc2[nH]c(-c3c(F)cccc3Cl)cc2c1,IC50,[2],0.29 µM
same,IC50,[3],0.28 µM
Cc1cc(C(F)(F)F)ncc1-c1cnc2[nH]c(-c3c(F)cccc3Cl)cc2c1,IC50,[2],0.12 µM
same,IC50,[3],0.129 µM
COc1cc(OC)c(-c2cnc3[nH]c(-c4c(F)cccc4Cl)cc3c2)cn1,IC50,[5],0.44 µM
same,half-life,[6],8 h
same,solubility,[1],< 5 µg/mL
same,Vd,[7],5 L/kg
same,"metabolised at 0.5 h, 5 µM",[8],< 5%
same,IC50,Blood,0.74 µM
same,IC50,[2],0.068 µM
same,inhibition (INH),Rattus norvegicus [9],70%
same,Papp at 20 µM,[10],6.6 nm/s
same,AUC(0-t) at 24 h,[11],1.82 µg·h/mL
same,AUC(0-t) at 24 h,[12],11.2 µg·h/mL
same,inhibition in vivo at 10 mg/kg,Rattus norvegicus [13],68%
same,inhibition,Rattus norvegicus [14],Dose-dependent effect
same,"metabolised at 0.5 h, 5 µM",[15],10%
same,IC50,LAD2,0.63 µM
same,inhibition in vivo at 30 mg/kg,Rattus norvegicus [16],75%
same,clearance,[17],0.48 L/h/kg
same,Cmax,[18],0.807 µg/mL
same,IC50,CHO,> 100 µM
same,IC50,[3],0.15 µM
same,inhibition in vivo at 3 mg/kg,Rattus norvegicus [19],9%
same,bioavailability,[20],62%
COc1ccc(OC)c(-c2ccc(NC(=O)c3ccncc3F)cc2)c1,logD,[4],3.5
same,IC50,[2],0.01 µM
same,IC50,[3],0.082 µM
CNCc1ccc(-c2cnc3[nH]c(-c4c(F)cccc4Cl)cc3c2)c(C)c1,IC50,[3],10 µM
Cn1nc(C(F)(F)F)cc1-c1cnc2[nH]c(-c3c(F)cccc3Cl)cc2c1,IC50,[5],< 0.1 µM
same,solubility,[1],< 5 µg/mL
same,"metabolised at 0.5 h, 5 µM",[8],< 5%
same,fraction unbound,[21],< 0.001
same,IC50,Blood,0.5 µM
same,IC50,[2],0.023 µM
same,Papp at 20 µM,[10],< 0.5 nm/s
same,"metabolised at 0.5 h, 5 µM",[15],< 5%
same,IC50,LAD2,0.372 µM
same,IC50,CHO,> 100 µM
same,IC50,[3],0.066 µM
COc1cc(C)c(-c2cnc3[nH]c(-c4c(F)cccc4Cl)cc3c2)cn1,IC50,[5],0.104 µM
same,half-life,[6],2.1 h
same,solubility,[1],< 5 µg/mL
same,Vd,[7],4.2 L/kg
same,"metabolised at 0.5 h, 5 µM",[8],15%
same,IC50,Blood,1.3 µM
same,IC50,[2],0.04 µM
same,Papp at 20 µM,[10],1 nm/s
same,AUC(0-t) at 24 h,[11],0.596 µg·h/mL
same,AUC(0-t) at 24 h,[12],2.18 µg·h/mL
same,"metabolised at 0.5 h, 5 µM",[15],10%
same,IC50,LAD2,0.443 µM
same,clearance,[17],1.44 L/h/kg
same,Cmax,[18],0.153 µg/mL
same,IC50,CHO,> 100 µM
same,IC50,[3],0.071 µM
same,bioavailability,[20],37%
Cn1nc(C(F)(F)F)cc1-c1cnc2[nH]c(C3CCCCC3)cc2c1,IC50,[2],0.183 µM
same,IC50,[3],0.31 µM
CNS(=O)(=O)c1ccc(-c2cnc3[nH]c(-c4c(F)cccc4Cl)cc3c2)c(C)c1,IC50,[2],0.18 µM
same,IC50,[3],0.155 µM
C[C@@H]1C[C@H]2[C@@H]3CCC4=CC(=O)C=C[C@]4(C)[C@@]3(F)[C@@H](O)C[C@]2(C)[C@@]1(O)C(=O)CO [DEXAMETHASONE],inhibition in vivo at 1 mg/kg,Rattus norvegicus [22],100%
Cn1nc(C(F)(F)F)cc1-c1cnc2[nH]c(-c3ccccc3Cl)cc2c1,IC50,[2],0.26 µM
same,IC50,[3],0.16 µM
